The source made the active and inactive calls. The rule behind the calls is not given here.

The test system of data set [1] is Rattus norvegicus. Kind of data set: Antipyretic activity against brewer's yeast-induced hyperthermia in albino Wistar rat assessed as change in rectal temperature at 300 mg/kg, po after 1 hr (reference value: 33.78 +/- 0.18 degC). It is filed as functional.
The subject of data set [2] is Rattus norvegicus. Nature of the data set: Antipyretic activity against brewer's yeast-induced hyperthermia in albino Wistar rat assessed as change in rectal temperature at 300 mg/kg, po after 3 hrs (reference value: 32.80 +/- 0.09 degC). It is filed as functional.
For data set [3], the system named is Rattus norvegicus. Kind of data set: Antipyretic activity against brewer's yeast-induced hyperthermia in albino Wistar rat assessed as change in rectal temperature at 300 mg/kg, po after 5 hrs (reference value: 34.36 +/- 0.14 degC). The class given is functional.
Data set [4] has as its system Rattus norvegicus. Kind of data set: Antipyretic activity against brewer's yeast-induced hyperthermia in albino Wistar rat assessed as change in rectal temperature at 300 mg/kg, po after 6 hrs (reference value: 33.44 +/- 0.18 degC). The class given is functional.
For data set [5], the system named is Rattus norvegicus. Nature of the data set: Acute toxicity in albino Wistar rat assessed as mortality at up to 3 g/kg, po after 24 hrs. It is filed as organism-based. As to conditions: in vivo, 3000 mg/kg. The method in brief:
(§1)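 Albino rats of either sex, groups of six, dosed from 100 up to 3000 mg kg^-1 body weight. Watched continuously for 8 h for signs such as altered motor activity, ataxia, tremors, convulsions, sedation and lacrimation. Killed at 24 h; stomach, intestine and liver inspected under magnifying lenses for ulcer-haemorrhagic spots.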

Data set [6] has as its system Rattus norvegicus. Nature of the data set: Acute toxicity in albino Wistar rat assessed as sedation at up to 3 g/kg, po after 24 hrs. As to conditions: in vivo, 3000 mg/kg. The class given is organism-based. The method in brief: as §1
Data set [7] deals with Rattus norvegicus. Kind of data set: Acute toxicity in albino Wistar rat assessed as convulsion at up to 3 g/kg, po after 24 hrs. The class given is organism-based. As to conditions: in vivo, 3000 mg/kg. The method in brief: as §1
Data set [8] concerns Rattus norvegicus. Nature of the data set: Acute toxicity in albino Wistar rat assessed as tremors at up to 3 g/kg, po after 24 hrs. It is filed as organism-based. As to conditions: in vivo, 3000 mg/kg. The method in brief: as §1
Data set [9] concerns Rattus norvegicus. Nature of the data set: Acute toxicity in albino Wistar rat assessed as ulceration at up to 3 g/kg, po after 24 hrs. The class given is organism-based. As to conditions: in vivo, 3000 mg/kg. The method in brief:
as §1

Data set [10] concerns Rattus norvegicus. Kind of data set: Acute toxicity in albino Wistar rat assessed as haemorrhagic spots at up to 3 g/kg, po after 24 hrs. It is filed as organism-based. As to conditions: in vivo, 3000 mg/kg. The method in brief: as §1
In data set [11] the test system is Rattus norvegicus. Kind of data set: Acute toxicity in albino Wistar rat assessed as stomach ulcerhaemorrhagic spots at up to 3 g/kg, po after 24 hrs. The class given is organism-based. As to conditions: in vivo, 3000 mg/kg. The method in brief:
as §1

Data set [12] deals with Rattus norvegicus. Nature of the data set: Acute toxicity in albino Wistar rat assessed as intestine ulcerhaemorrhagic spots at up to 3 g/kg, po after 24 hrs. It is filed as organism-based. As to conditions: in vivo, 3000 mg/kg. The method in brief:
as §1

The test system of data set [13] is Rattus norvegicus. Kind of data set: Analgesic activity in albino Wistar rat assessed as reaction time required for tail flicking at 25 mg/kg, po after 30 mins by tail-flick method (reference value: 3.97 +/- 0.287 sec). It is filed as functional.
For data set [14], the system named is Rattus norvegicus. Kind of data set: Analgesic activity in albino Wistar rat assessed as reaction time required for tail flicking at 25 mg/kg, po after 60 mins by tail-flick method (reference value: 4 +/- 0.360 sec). The class given is functional.
Data set [15] concerns Rattus norvegicus. Nature of the data set: Analgesic activity in albino Wistar rat assessed as reaction time required for tail flicking at 25 mg/kg, po after 90 mins by tail-flick method (reference value: 3.87 +/- 0.355 sec). The class given is functional.
The test system of data set [16] is Rattus norvegicus. Nature of the data set: Antipyretic activity against brewer's yeast-induced hyperthermia in albino Wistar rat assessed as change in rectal temperature at 100 mg/kg, po after 1 hr (reference value: 33.78 +/- 0.18 degC). The class given is functional.
In data set [17] the test system is Rattus norvegicus. Kind of data set: Antipyretic activity against brewer's yeast-induced hyperthermia in albino Wistar rat assessed as change in rectal temperature at 100 mg/kg, po after 3 hrs (reference value: 32.80 +/- 0.09 degC). The class given is functional.
Data set [18] deals with Rattus norvegicus. Kind of data set: Antipyretic activity against brewer's yeast-induced hyperthermia in albino Wistar rat assessed as change in rectal temperature at 100 mg/kg, po after 5 hrs (reference value: 34.36 +/- 0.14 degC). The class given is functional.
Data set [19] has as its system Rattus norvegicus. Nature of the data set: Antipyretic activity against brewer's yeast-induced hyperthermia in albino Wistar rat assessed as change in rectal temperature at 100 mg/kg, po after 6 hrs (reference value: 33.44 +/- 0.18 degC). It is filed as functional.
A further data set deals with Nucleic Acid. Kind of data set: Induction of Escherichia coli DNA cleavage at 25 mg after 24 hrs by agarose gel electrophoresis method. It is filed as nucleic-acid assay. The method in brief: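 E. coli grown in nutrient broth 24 h at 37 °C. Genomic DNA isolated by SDS lysis, phenol (55 °C, 10 min), chloroform:isoamyl alcohol extraction and ethanol precipitation, dissolved in TAE. Compounds at 1 mg/ml in DMF added to DNA, incubated 2 h at 37 °C. Run on agarose gel at 50 V about 30 min, stained with ethidium bromide, bands compared with DNA marker.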

`CC(=O)Oc1ccccc1C(=O)O` [ASPIRIN]: the T stood at 32.82 °C in the data set on Rattus norvegicus [1], 32 °C in the data set on Rattus norvegicus [2], 32.3 °C in the data set on Rattus norvegicus [3] and 32.38 °C in the data set with Rattus norvegicus [4].
As to `Cc1ccc2c(COc3ccc(-c4cc(-c5ccccc5)nc(N)n4)cc3)cc(=O)oc2c1`, the Activity entry in the data set on Rattus norvegicus [5], in the data set on Rattus norvegicus [6], in the data set with Rattus norvegicus [7], in the data set with Rattus norvegicus [8], in the data set on Rattus norvegicus [9] and in the data set with Rattus norvegicus [10] was “Non-toxic” each time. The Activity entry in the data set with Rattus norvegicus [11] and in the data set on Rattus norvegicus [12] was “Non-toxic” each time. The Time in the data set with Rattus norvegicus [13] came to 5.1 s; in the data set with Rattus norvegicus [14] it was 6.75 s; in the data set with Rattus norvegicus [15], 7.5 s. Also, the T is 32.74 °C in the data set on Rattus norvegicus [16], 32.6 °C in the data set on Rattus norvegicus [17], 33.8 °C in the data set on Rattus norvegicus [18] and 32.8 °C in the data set with Rattus norvegicus [19]. Moreover, in the data set on Nucleic Acid, the outcome was Active.
As to `O=c1cc(COc2ccc(-c3cc(-c4ccccc4)nc(O)n3)cc2)c2c(ccc3ccccc32)o1`, the Activity result in the data set with Rattus norvegicus [5], in the data set on Rattus norvegicus [6], in the data set on Rattus norvegicus [7], with Rattus norvegicus [8], with Rattus norvegicus [9] and with Rattus norvegicus [10] was “Non-toxic” each time. Further, the Activity entry with Rattus norvegicus [11] and with Rattus norvegicus [12] was “Non-toxic” throughout. The Time in the data set on Rattus norvegicus [13] was 5 s; in the data set on Rattus norvegicus [14], 8.25 s; with Rattus norvegicus [15] it was 8.87 s. In addition, the T in the data set with Rattus norvegicus [16] was 32.22 °C; in the data set on Rattus norvegicus [17], 32.72 °C; in the data set with Rattus norvegicus [18] it was 32.82 °C; with Rattus norvegicus [19], 32.68 °C. For the same molecule, the result with Nucleic Acid was Active.
In the case of `Cc1ccc2c(COc3ccc(-c4cc(-c5ccccc5)nc(O)n4)cc3)cc(=O)oc2c1`, the Activity entry with Rattus norvegicus [5], with Rattus norvegicus [6], with Rattus norvegicus [7], in the data set with Rattus norvegicus [8], in the data set with Rattus norvegicus [9] and in the data set on Rattus norvegicus [10] was “Non-toxic” each time. In addition, the Activity result in the data set on Rattus norvegicus [11] and with Rattus norvegicus [12] was “Non-toxic” in each case. The Time with Rattus norvegicus [13] was determined as 4.5 s; with Rattus norvegicus [14], 6.25 s; in the data set on Rattus norvegicus [15] it was 7.75 s. The T in the data set with Rattus norvegicus [16] came out at 32.4 °C; with Rattus norvegicus [17] it was 32.84 °C; in the data set with Rattus norvegicus [18], 33.1 °C; in the data set on Rattus norvegicus [19], 32.4 °C. Besides, in the data set with Nucleic Acid, the outcome was Active.
Take `Cc1ccc2c(COc3ccc(-c4cc(-c5ccccc5)nc(S)n4)cc3)cc(=O)oc2c1`: the Activity result in the data set on Rattus norvegicus [5], with Rattus norvegicus [6], in the data set with Rattus norvegicus [7], in the data set with Rattus norvegicus [8], in the data set on Rattus norvegicus [9] and with Rattus norvegicus [10] was “Non-toxic” throughout. Also, the Activity result with Rattus norvegicus [11] and in the data set with Rattus norvegicus [12] was “Non-toxic” in each case. Further, the Time with Rattus norvegicus [13] is reported as 4.5 s; in the data set with Rattus norvegicus [14], 7.25 s; with Rattus norvegicus [15], 7.5 s. For the same molecule, the T in the data set on Rattus norvegicus [16] stood at 32.81 °C; in the data set with Rattus norvegicus [17], 32.66 °C; with Rattus norvegicus [18], 32.9 °C; with Rattus norvegicus [19], 31.82 °C. Moreover, the outcome with Nucleic Acid was Active.
For the molecule `Cc1ccc2oc(=O)cc(COc3ccc(-c4cc(-c5ccccc5)nc(O)n4)cc3)c2c1`, the Activity entry with Rattus norvegicus [5], in the data set with Rattus norvegicus [6], with Rattus norvegicus [7], in the data set on Rattus norvegicus [8], in the data set on Rattus norvegicus [9] and with Rattus norvegicus [10] was “Non-toxic” throughout. Further, the Activity entry in the data set on Rattus norvegicus [11] and with Rattus norvegicus [12] was “Non-toxic” each time. Also, the Time is recorded as 4.48 s with Rattus norvegicus [13], 5.46 s in the data set with Rattus norvegicus [14] and 6.2 s in the data set on Rattus norvegicus [15]. Further, the T with Rattus norvegicus [16] turned out to be 33.18 °C; with Rattus norvegicus [17], 32.31 °C; with Rattus norvegicus [18] it was 33.12 °C; in the data set with Rattus norvegicus [19], 32.97 °C. In addition, the outcome with Nucleic Acid was Active.
